Source: PubChem (Sanford-Burnham Center for Chemical Genomics)
Most compounds without a hit are left out; they make up all but 2.3% or so of the library.
ATG4B inhibitor: blocks human ATG4B protease cleavage of LC3 substrate; Q9Y4P1; ATG4B cleavage of LC3-PLA2, NBD-HPC fluorescence, 1 h; inhibition, % at 8.33 µM; 340,000 compounds, 0.51% hits; AID 504462; in the data active = inhibition above about 40%
Target sequence (Q9Y4P1 whole entry, looked up): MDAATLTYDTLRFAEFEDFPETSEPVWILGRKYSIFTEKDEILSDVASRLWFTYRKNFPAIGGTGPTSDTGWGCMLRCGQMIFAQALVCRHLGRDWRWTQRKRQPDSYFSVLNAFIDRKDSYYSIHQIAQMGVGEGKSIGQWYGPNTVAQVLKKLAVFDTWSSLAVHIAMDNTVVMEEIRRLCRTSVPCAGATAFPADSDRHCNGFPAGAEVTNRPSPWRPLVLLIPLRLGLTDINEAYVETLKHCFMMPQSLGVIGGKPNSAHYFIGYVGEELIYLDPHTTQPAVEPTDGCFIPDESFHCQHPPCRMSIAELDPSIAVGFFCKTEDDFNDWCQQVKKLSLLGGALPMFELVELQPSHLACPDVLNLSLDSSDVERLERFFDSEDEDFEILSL
SKN-1 inh: inhibitors of C. elegans SKN-1 | C. elegans VP596 Pgst-4::GFP/RFP ratio, acrylamide-induced, 24 h | inhibition, % at 21.8 µM | 360,000 compounds, 0.49% hits | AID 624304;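 active = interference check ratio from 0.5 to 1.5 plus GFP to RFP signal ratio inhibition reaching or exceeding a fixed threshold, cut at about 30% in these data, passing the limit was not always enough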
MT1-MMP act inh: MT1-MMP (human) activation inhibition | P50281 | HT1080 RFP-PRO-GFP cells, GFP/RFP ratio fluorescence, overnight; percent of plate control window, DMSO zero | GFP/RFP ratio change, % at 20 µM | 360,000 compounds, 0.061% hits | AID 651647;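 active = GFP/RFP ratio change of at least 30% with cell ATP level not reduced by more than half and red fluorescence within 50% of control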
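Assay system: HT1080 RFP-PRO-GFP cells | Dosing: 20 µM single dose, 1% DMSO | Incubation: Cells overnight before dosing, compound overnight, 37 °C, 5% CO2 | Evaluation: GFP/RFP fluorescence ratio | Control set: DMSO-only wells and HT1080 RFP-L50D-GFP cell wells as references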
MPTP block: blocks calcium-induced mitochondrial swelling; isolated mouse mitochondria, Ca2+ swelling absorbance, 30 min; inhibition, % at 10 µM; 360,000 compounds, 1.4% hits;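 active = inhibition of 50% or more, scaled per plate between neutral and stimulator controls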
ATG4B confirm: confirmation of human ATG4B inhibitors. shares compounds with ATG4B inhibitor. ATG4B protease fluorescent substrate cleavage assay. inhibition, % at 8.33 µM. 320 compounds, 92% hits; in the data active = inhibition above about 39%
PLA2 counter: PLA2 (human) inhibition in ATG4B counter-screen; AID 588402; 1,600 compounds, 66% hits; purified PLA2, NBD-C6-HPC fluorescence, 45 min; inhibition, % at 8.33 µM; shares compounds with ATG4B inhibitor; in the data active = inhibition above about 50%
Target sequence (P04054 whole entry, looked up): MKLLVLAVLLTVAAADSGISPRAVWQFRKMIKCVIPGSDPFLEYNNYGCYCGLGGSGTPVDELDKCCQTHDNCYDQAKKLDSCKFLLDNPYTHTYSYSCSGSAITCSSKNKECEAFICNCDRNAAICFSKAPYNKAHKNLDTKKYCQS
Hits are given with their value.

How did O=Cc1cc(Cl)ccc1OCCN1CCC(Cc2ccccc2)CC1 do in these assays?
ATG4B inhibitor: 84; SKN-1 inh: inactive; MT1-MMP act inh: inactive; MPTP block: inactive; PLA2 counter: 87

Results for Cc1onc(-c2ccccc2)c1C(=O)NC(=S)NNC(=O)c1ccc(O)cc1O ?
ATG4B inhibitor: inactive; SKN-1 inh: inactive; MT1-MMP act inh: inactive; MPTP block: inactive

How did N#CC1=C(N)OC2=C(C(=O)CC(c3ccco3)C2)C1c1ccc(OCc2c(F)cccc2Cl)cc1 (stereo not drawn) do in these assays?
ATG4B inhibitor: 87; SKN-1 inh: inactive; MT1-MMP act inh: inactive; MPTP block: inactive; PLA2 counter: 89

What do the screens show for `O=C(NC(Cc1c[nH]c2ccccc12)C(=O)Nc1ccc(F)c([N+](=O)[O-])c1)c1cccs1` (stereo not drawn)?
ATG4B inhibitor: 71; SKN-1 inh: inactive; MT1-MMP act inh: inactive; MPTP block: inactive; PLA2 counter: 81

What do the screens show for `Cc1ccc(C(=O)Nc2ccccc2N2CCCCC2)cc1[N+](=O)[O-]`?
ATG4B inhibitor: inactive; SKN-1 inh: inactive; MT1-MMP act inh: inactive; MPTP block: inactive

How did CCCc1cc(C(=O)Cc2ccc(F)cc2)c(O)cc1O do in these assays?
ATG4B inhibitor: inactive; SKN-1 inh: inactive; MT1-MMP act inh: inactive; MPTP block: inactive

What do the screens show for `CC(C)CCOc1ccc(/C=C2\CCn3c2nc2cc(C(=O)O)ccc2c3=O)cc1`?
ATG4B inhibitor: 97; SKN-1 inh: inactive; MT1-MMP act inh: inactive; MPTP block: inactive; PLA2 counter: 92

What do the screens show for `CCN(CC(=O)NCc1ccc(Cl)cc1)C(=O)COc1cccc(C(F)(F)F)c1`?
ATG4B inhibitor: inactive; SKN-1 inh: inactive; MT1-MMP act inh: inactive; MPTP block: inactive

Results for CCCCn1c(SCC(=O)Nc2cc(C)[nH]n2)nc2ccsc2c1=O ?
ATG4B inhibitor: 45; SKN-1 inh: inactive; MT1-MMP act inh: inactive; MPTP block: inactive; ATG4B confirm: 56; PLA2 counter: inactive

How did COc1ccc(C(=O)c2c(NC(C)=O)sc3c2CCN(C(=O)OC(C)(C)C)C3)cc1 do in these assays?
ATG4B inhibitor: inactive; SKN-1 inh: inactive; MT1-MMP act inh: inactive; MPTP block: inactive

How did Cc1ccc(NC(=S)NCC(C)CSc2ccc(Cl)cc2)cc1 (stereo not drawn) do in these assays?
ATG4B inhibitor: inactive; SKN-1 inh: inactive; MT1-MMP act inh: inactive; MPTP block: inactive

How did COc1cc(NS(=O)(=O)c2ccc(NC(=S)NC(=O)/C=C/c3ccco3)cc2)ncn1 do in these assays?
ATG4B inhibitor: 56; SKN-1 inh: inactive; MT1-MMP act inh: inactive; MPTP block: inactive; ATG4B confirm: 46; PLA2 counter: inactive

How did N=C(N)c1ccc(N=Nc2c(O)ccc3c2[nH]c2ccccc23)cc1 do in these assays?
ATG4B inhibitor: 86; SKN-1 inh: inactive; MT1-MMP act inh: inactive; MPTP block: inactive; ATG4B confirm: 38; PLA2 counter: inactive

Results for CCOC(=O)N1CCN(C(=O)c2cccc(S(=O)(=O)Nc3ccccc3Cl)c2)CC1 ?
ATG4B inhibitor: inactive; SKN-1 inh: inactive; MT1-MMP act inh: inactive; MPTP block: inactive

Results for Cn1ncc2c(Nc3ccccc3Cl)nc(Cl)nc21 ?
ATG4B inhibitor: inactive; SKN-1 inh: inactive; MT1-MMP act inh: inactive; MPTP block: inactive

What do the screens show for `O=C1NC(=O)/C(=C\c2ccccc2Oc2ccc(F)c(F)c2)S1`?
ATG4B inhibitor: 57; SKN-1 inh: inactive; MT1-MMP act inh: inactive; MPTP block: inactive; PLA2 counter: inactive

Results for O=C(CN1CCN(c2ncc(C(F)(F)F)cc2Cl)CC1)NCCNc1ncc(C(F)(F)F)cc1Cl ?
ATG4B inhibitor: inactive; SKN-1 inh: inactive; MT1-MMP act inh: inactive; MPTP block: inactive

How did COc1ccc(CN2CC(=O)N(c3ccccc3OC)C2=S)cc1OC do in these assays?
ATG4B inhibitor: inactive; SKN-1 inh: inactive; MT1-MMP act inh: inactive; MPTP block: inactive

Results for O=C(O)COc1ccccc1/C=C1\SC(=S)N(/N=C/c2ccccc2O)C1=O ?
ATG4B inhibitor: 48; SKN-1 inh: inactive; MT1-MMP act inh: inactive; MPTP block: inactive; ATG4B confirm: 68; PLA2 counter: inactive

What do the screens show for `CN(Cc1ccccc1)C(=O)[C@@H]1CCCN1C(=O)[C@@H]1CCCN1C(=O)c1cccs1`?
SKN-1 inh: inactive; MT1-MMP act inh: inactive; MPTP block: inactive

How did Cc1sc(NC(=S)NC(=O)c2ccc(C(C)(C)C)cc2)c(C#N)c1C do in these assays?
ATG4B inhibitor: inactive; SKN-1 inh: inactive; MT1-MMP act inh: inactive; MPTP block: inactive

What do the screens show for `Cc1cccc(C)c1OCc1cc(C(=O)N2CCN(c3ccccn3)CC2)no1`?
ATG4B inhibitor: 57; SKN-1 inh: inactive; MT1-MMP act inh: inactive; MPTP block: inactive; PLA2 counter: 53

How did O=C(Oc1c(-c2ccccc2)c(=O)n2c3c(cccc13)CC2)c1ccc(Cl)cc1 do in these assays?
ATG4B inhibitor: 62; SKN-1 inh: inactive; MT1-MMP act inh: inactive; MPTP block: inactive; PLA2 counter: 67

Results for COc1cc2c(cc1OC)C(c1cc(C)ccc1C)CC(=O)N2 (stereo not drawn) ?
ATG4B inhibitor: inactive; SKN-1 inh: inactive; MT1-MMP act inh: inactive; MPTP block: inactive

Results for COc1ccc(N2CCN(C(=O)c3[nH]c4ccc(OC)cc4c3C)CC2)cc1 ?
ATG4B inhibitor: inactive; SKN-1 inh: inactive; MT1-MMP act inh: inactive; MPTP block: inactive

What do the screens show for `COCCn1c(N)c(C(=O)c2cccc(S(=O)(=O)N3CCCCCC3)c2)c(=O)[nH]c1=O`?
ATG4B inhibitor: inactive; SKN-1 inh: inactive; MT1-MMP act inh: inactive; MPTP block: inactive

What do the screens show for `CC(=O)c1ccc(C(=O)N2CCCC(Nc3ccc(C(C)C)cc3)C2)s1` (stereo not drawn)?
ATG4B inhibitor: 49; SKN-1 inh: inactive; MT1-MMP act inh: inactive; MPTP block: inactive; PLA2 counter: 56

What do the screens show for `Cc1cccc(NC(=S)Nc2ccc(Oc3ccccc3)cc2)n1`?
ATG4B inhibitor: 44; SKN-1 inh: inactive; MT1-MMP act inh: inactive; MPTP block: inactive; ATG4B confirm: 67; PLA2 counter: inactive

Results for CS(=O)(=O)C1=NSC2=NC(=O)/C(=C\c3ccc(OS(=O)(=O)c4ccccc4)cc3)C(=N)N21 ?
ATG4B inhibitor: inactive; SKN-1 inh: inactive; MT1-MMP act inh: inactive; MPTP block: inactive

How did CCOc1ccccc1NC(=O)COC(=O)C(CC)c1ccccc1 (stereo not drawn) do in these assays?
ATG4B inhibitor: inactive; SKN-1 inh: inactive; MT1-MMP act inh: inactive; MPTP block: inactive

What do the screens show for `COc1ccc(-c2[nH]nc3c2C(c2ccc(OC(=O)N4CCOCC4)cc2)C(C#N)=C(N)O3)cc1` (stereo not drawn)?
ATG4B inhibitor: 42; ATG4B confirm: 76; PLA2 counter: inactive

How did O=[N+]([O-])c1ccc(O)c(C=Nc2ccc3nc(-c4ccccc4)[nH]c3c2)c1 do in these assays?
ATG4B inhibitor: 42; SKN-1 inh: inactive; MT1-MMP act inh: inactive; MPTP block: inactive; PLA2 counter: inactive
